Assay results as given in ChEMBL document CHEMBL2417539, “1-substituted (Dibenzo[b,d]thiophen-4-yl)-2-morpholino-4H-chromen-4-ones endowed with dual DNA-PK/PI3-K inhibitory activity” (J Med Chem, 2013).

How the values were obtained:
[1] = test system: HeLa; test: Antiproliferative activity against human HeLa cells assessed as cell survival ratio at 0.5 uM treated 1 hr before 2Gy ionizing radiation measured after 6 to 8 days by DMR clonogenic assay; format: functional
Outline: (§1)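 HeLa cells seeded in 6-well dishes, incubated overnight at 37 °C/5% CO2, pre-treated 1 h with vehicle or inhibitor (0.1 or 0.5 μM), then given 2 Gy X-ray IR and held overnight. Medium then replaced without compound and culture continued 6-8 days. Colonies Giemsa-stained and counted automatically. DMR = % survival (vehicle, 2 Gy) / % survival (compound, 2 Gy).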

[2] = test system: HeLa; test: Antiproliferative activity against human HeLa cells assessed as cell survival ratio at 0.1 uM treated 1 hr before 2Gy ionizing radiation measured after 6 to 8 days by DMR clonogenic assay; format: functional; outline: as §1
[3] = target: DNA-dependent protein kinase catalytic subunit (Homo sapiens, UniProt P78527); test: Inhibition of human DNA-PK using GST-tagged p53N66 as substrate after 1 hr by ELISA-based chemiluminiscence assay
DNA-dependent protein kinase catalytic subunit, sequence (P78527 whole entry): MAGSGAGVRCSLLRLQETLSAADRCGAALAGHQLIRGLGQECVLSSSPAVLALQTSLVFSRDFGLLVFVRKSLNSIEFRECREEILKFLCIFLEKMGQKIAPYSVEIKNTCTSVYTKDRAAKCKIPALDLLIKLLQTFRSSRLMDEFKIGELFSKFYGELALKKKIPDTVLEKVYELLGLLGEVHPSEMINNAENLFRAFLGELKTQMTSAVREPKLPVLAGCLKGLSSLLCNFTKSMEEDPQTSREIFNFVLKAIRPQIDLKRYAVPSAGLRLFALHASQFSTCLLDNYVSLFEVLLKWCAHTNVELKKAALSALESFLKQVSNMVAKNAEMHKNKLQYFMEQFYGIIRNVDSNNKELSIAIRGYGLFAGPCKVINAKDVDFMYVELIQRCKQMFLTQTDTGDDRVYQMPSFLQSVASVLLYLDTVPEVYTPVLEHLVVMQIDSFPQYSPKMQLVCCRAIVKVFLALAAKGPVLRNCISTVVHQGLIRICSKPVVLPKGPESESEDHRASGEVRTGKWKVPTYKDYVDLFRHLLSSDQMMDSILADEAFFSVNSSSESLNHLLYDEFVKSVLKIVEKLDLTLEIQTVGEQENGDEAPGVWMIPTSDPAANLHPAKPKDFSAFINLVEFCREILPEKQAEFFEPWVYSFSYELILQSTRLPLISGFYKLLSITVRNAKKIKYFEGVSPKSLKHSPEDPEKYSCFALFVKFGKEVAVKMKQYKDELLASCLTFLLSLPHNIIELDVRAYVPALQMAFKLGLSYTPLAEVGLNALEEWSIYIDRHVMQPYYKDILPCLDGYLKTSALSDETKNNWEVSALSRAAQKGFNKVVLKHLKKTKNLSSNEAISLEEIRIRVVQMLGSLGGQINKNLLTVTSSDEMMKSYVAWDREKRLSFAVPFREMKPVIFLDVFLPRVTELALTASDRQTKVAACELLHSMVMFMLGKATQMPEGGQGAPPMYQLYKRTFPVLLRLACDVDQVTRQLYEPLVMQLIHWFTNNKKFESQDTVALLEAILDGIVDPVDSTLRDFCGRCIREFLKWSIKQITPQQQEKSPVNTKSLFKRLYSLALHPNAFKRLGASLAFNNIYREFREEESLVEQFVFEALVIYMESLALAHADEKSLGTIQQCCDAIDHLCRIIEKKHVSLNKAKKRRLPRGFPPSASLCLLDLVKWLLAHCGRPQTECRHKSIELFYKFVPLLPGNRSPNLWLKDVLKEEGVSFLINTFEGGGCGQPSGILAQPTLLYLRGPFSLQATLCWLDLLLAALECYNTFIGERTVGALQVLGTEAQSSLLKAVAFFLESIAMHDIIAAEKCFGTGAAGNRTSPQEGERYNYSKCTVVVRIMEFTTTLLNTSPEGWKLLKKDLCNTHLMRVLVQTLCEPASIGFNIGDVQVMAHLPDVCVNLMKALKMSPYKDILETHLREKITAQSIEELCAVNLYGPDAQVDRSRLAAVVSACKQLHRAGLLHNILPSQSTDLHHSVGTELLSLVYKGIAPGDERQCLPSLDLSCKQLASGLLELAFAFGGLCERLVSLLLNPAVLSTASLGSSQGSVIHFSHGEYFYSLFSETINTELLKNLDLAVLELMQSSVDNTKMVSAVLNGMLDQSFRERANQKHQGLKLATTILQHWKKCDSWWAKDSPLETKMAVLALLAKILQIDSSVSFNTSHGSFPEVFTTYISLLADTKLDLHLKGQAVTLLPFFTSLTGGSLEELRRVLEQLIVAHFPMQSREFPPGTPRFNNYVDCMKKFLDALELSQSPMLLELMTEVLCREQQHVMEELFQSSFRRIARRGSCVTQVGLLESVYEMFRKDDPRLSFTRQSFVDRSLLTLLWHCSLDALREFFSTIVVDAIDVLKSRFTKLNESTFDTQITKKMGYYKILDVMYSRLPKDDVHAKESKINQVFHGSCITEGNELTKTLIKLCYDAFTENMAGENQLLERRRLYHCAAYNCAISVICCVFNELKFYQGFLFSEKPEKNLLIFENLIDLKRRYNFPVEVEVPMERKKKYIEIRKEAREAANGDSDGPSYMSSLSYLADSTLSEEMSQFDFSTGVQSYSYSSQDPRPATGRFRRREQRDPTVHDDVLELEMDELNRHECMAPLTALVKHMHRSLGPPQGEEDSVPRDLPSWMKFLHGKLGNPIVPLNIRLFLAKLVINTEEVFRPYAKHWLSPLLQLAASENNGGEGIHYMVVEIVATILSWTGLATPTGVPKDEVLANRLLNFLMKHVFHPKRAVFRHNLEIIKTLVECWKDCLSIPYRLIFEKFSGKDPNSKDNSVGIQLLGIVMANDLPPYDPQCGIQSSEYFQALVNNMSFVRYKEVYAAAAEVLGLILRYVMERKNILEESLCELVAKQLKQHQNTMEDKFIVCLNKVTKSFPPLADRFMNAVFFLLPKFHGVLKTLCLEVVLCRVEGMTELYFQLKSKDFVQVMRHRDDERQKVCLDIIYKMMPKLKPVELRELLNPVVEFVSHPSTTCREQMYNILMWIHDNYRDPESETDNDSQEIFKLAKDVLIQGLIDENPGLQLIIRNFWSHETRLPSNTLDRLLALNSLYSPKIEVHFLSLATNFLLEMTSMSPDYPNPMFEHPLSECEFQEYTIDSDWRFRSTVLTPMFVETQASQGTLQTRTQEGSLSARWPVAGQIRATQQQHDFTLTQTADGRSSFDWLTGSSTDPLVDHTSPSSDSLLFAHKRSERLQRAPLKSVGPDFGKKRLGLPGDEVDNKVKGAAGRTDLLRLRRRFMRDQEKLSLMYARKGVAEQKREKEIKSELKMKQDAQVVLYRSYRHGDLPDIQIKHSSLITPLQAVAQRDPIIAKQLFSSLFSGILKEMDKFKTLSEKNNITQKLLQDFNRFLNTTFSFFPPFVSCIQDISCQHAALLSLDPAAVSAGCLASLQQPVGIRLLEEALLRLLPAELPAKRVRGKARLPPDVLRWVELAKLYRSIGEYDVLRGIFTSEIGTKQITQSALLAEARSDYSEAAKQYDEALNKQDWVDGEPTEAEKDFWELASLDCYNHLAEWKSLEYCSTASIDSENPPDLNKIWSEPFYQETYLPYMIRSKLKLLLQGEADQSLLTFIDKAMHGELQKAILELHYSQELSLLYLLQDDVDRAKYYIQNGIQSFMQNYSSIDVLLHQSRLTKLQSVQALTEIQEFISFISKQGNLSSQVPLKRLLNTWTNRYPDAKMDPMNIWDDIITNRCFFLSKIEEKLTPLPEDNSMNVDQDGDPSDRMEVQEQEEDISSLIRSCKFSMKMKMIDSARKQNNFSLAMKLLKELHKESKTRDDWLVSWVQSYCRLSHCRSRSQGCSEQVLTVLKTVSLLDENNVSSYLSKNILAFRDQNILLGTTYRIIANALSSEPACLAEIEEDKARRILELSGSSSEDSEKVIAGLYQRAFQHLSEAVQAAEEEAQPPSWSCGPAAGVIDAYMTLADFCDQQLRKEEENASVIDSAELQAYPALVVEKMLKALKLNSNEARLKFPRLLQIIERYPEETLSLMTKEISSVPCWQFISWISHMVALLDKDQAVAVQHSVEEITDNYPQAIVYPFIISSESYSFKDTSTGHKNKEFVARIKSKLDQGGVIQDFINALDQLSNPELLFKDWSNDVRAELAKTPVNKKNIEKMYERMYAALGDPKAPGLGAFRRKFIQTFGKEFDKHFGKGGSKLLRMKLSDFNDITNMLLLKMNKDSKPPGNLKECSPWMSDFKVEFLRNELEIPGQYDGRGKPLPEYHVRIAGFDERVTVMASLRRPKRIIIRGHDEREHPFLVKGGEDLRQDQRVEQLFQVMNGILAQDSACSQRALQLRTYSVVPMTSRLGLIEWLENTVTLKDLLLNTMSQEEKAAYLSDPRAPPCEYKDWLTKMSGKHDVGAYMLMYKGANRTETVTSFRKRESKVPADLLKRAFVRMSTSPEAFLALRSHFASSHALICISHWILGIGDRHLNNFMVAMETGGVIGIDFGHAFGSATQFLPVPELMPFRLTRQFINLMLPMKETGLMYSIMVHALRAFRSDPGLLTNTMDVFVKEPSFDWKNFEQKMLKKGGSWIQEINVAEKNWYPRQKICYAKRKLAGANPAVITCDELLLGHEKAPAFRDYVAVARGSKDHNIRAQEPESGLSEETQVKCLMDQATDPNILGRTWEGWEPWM

Compound | Ratio [1] | Ratio [2] | IC50 [3]
C[C@@H]1CN(CCC(=O)Nc2ccc(-c3cccc4c(=O)cc(N5CCOCC5)oc34)c3sc4ccccc4c23)C[C@H](C)O1 | 9.3 | 2.4 | 9 nM
CCN(CC)CCC(=O)Nc1ccc(-c2cccc3c(=O)cc(N4CCOCC4)oc23)c2sc3ccccc3c12 | 5.7 | 1.8 | 12 nM
COC(=O)[C@H](CO)NC(=O)COc1ccc(-c2cccc3c(=O)cc(N4CCOCC4)oc23)c2sc3ccccc3c12 | 6.1 | 1.5 | 6 nM
CCN1CCN(CCC(=O)Nc2ccc(-c3cccc4c(=O)cc(N5CCOCC5)oc34)c3sc4ccccc4c23)CC1 | 4.1 | 1.4 | 33 nM
O=C(CN1CCN(c2ccc(F)cc2)CC1)Nc1ccc(-c2cccc3c(=O)cc(N4CCOCC4)oc23)c2sc3ccccc3c12 | 4.9 | 1 | 15 nM
O=C(CCNCC1CCCO1)Nc1ccc(-c2cccc3c(=O)cc(N4CCOCC4)oc23)c2sc3ccccc3c12 (stereo not drawn) | 4.7 | 2 | 7 nM
CN1CCCN(CC(=O)Nc2ccc(-c3cccc4c(=O)cc(N5CCOCC5)oc34)c3sc4ccccc4c23)CC1 | 7.6 | 1.7 | 55 nM
O=C(CN1CCNCC1)Nc1ccc(-c2cccc3c(=O)cc(N4CCOCC4)oc23)c2sc3ccccc3c12 | 5 | 1.4 | 24 nM
O=C(CCN1CCN(c2ccc(F)cc2)CC1)Nc1ccc(-c2cccc3c(=O)cc(N4CCOCC4)oc23)c2sc3ccccc3c12 | 3.8 | 1.5 | 30 nM
CN1CCCN(C(=O)COc2ccc(-c3cccc4c(=O)cc(N5CCOCC5)oc34)c3sc4ccccc4c23)CC1 | 2 | 1.1 | 44 nM
CN(C)CCN(C)CCC(=O)Nc1ccc(-c2cccc3c(=O)cc(N4CCOCC4)oc23)c2sc3ccccc3c12 | 5.1 | 1.2 | 78 nM
O=C(CCN1CCCCCC1)Nc1ccc(-c2cccc3c(=O)cc(N4CCOCC4)oc23)c2sc3ccccc3c12 | 8.4 | 3.1 | 11 nM
CCN(CC(=O)Nc1ccc(-c2cccc3c(=O)cc(N4CCOCC4)oc23)c2sc3ccccc3c12)Cc1ccncc1 | 14.1 | 1.5 | 8 nM
COCCNCC(=O)Nc1ccc(-c2cccc3c(=O)cc(N4CCOCC4)oc23)c2sc3ccccc3c12 | 5.9 | 1.2 | 7 nM
O=C(CCNCCN1CCNC1=O)Nc1ccc(-c2cccc3c(=O)cc(N4CCOCC4)oc23)c2sc3ccccc3c12 | 0.9 | 1.1 | 6 nM
O=C(CCNCc1ccncc1)Nc1ccc(-c2cccc3c(=O)cc(N4CCOCC4)oc23)c2sc3ccccc3c12 | 2.6 | 1.1 | 12 nM
C[C@@H]1CN(CC(=O)Nc2ccc(-c3cccc4c(=O)cc(N5CCOCC5)oc34)c3sc4ccccc4c23)C[C@H](C)O1 | 8.2 | 1.3 | 4 nM
O=C(CCNCCCN1CCOCC1)Nc1ccc(-c2cccc3c(=O)cc(N4CCOCC4)oc23)c2sc3ccccc3c12 | 1.4 | 0.9 | 9 nM
COCCN1CCN(CCC(=O)Nc2ccc(-c3cccc4c(=O)cc(N5CCOCC5)oc34)c3sc4ccccc4c23)CC1 | 3.5 | 1.3 | 19 nM
COC(=O)[C@H](CO)NCCOc1ccc(-c2cccc3c(=O)cc(N4CCOCC4)oc23)c2sc3ccccc3c12 | 10.5 | 2.9 | 2 nM
NCCNCC(=O)Nc1ccc(-c2cccc3c(=O)cc(N4CCOCC4)oc23)c2sc3ccccc3c12 | 1.5 | 1.1 | 16 nM
CN(C)CCOc1ccc(-c2cccc3c(=O)cc(N4CCOCC4)oc23)c2sc3ccccc3c12 | 3.3 | 1.8 | 8 nM
CN1CCN(CCC(=O)Nc2ccc(-c3cccc4c(=O)cc(N5CCOCC5)oc34)c3sc4ccccc4c23)CC1 | 6.6 | 1 | 28 nM
CCN(CC)CC(=O)Nc1ccc(-c2cccc3c(=O)cc(N4CCOCC4)oc23)c2sc3ccccc3c12 | 3.7 | 1.2 | 84 nM
CN1CCCN(CCOc2ccc(-c3cccc4c(=O)cc(N5CCOCC5)oc34)c3sc4ccccc4c23)CC1 | 3.6 | 1.5 | 10 nM
O=C(CNCC1CCCO1)Nc1ccc(-c2cccc3c(=O)cc(N4CCOCC4)oc23)c2sc3ccccc3c12 (stereo not drawn) | 7.7 | 1.7 | 14 nM
CN(CCOc1ccc(-c2cccc3c(=O)cc(N4CCOCC4)oc23)c2sc3ccccc3c12)CC(N)=O | 7.7 | 1.4 | 3 nM

Compound | Ratio [1] | Ratio [2] | IC50 [3]
CN(C)CCN(C)CCOc1ccc(-c2cccc3c(=O)cc(N4CCOCC4)oc23)c2sc3ccccc3c12 | – | – | 5 nM
O=C(CN1CCCCC1)Nc1ccc(-c2cccc3c(=O)cc(N4CCOCC4)oc23)c2sc3ccccc3c12 | 10.4 | 1.2 | 21 nM
O=C(CN1CCN(c2ccccn2)CC1)Nc1ccc(-c2cccc3c(=O)cc(N4CCOCC4)oc23)c2sc3ccccc3c12 | 9.9 | 1.8 | 7 nM
COc1ccc(CNCC(=O)Nc2ccc(-c3cccc4c(=O)cc(N5CCOCC5)oc34)c3sc4ccccc4c23)cc1 | 6.8 | 1.4 | 38 nM
CC(=O)N1CCN(C(=O)COc2ccc(-c3cccc4c(=O)cc(N5CCOCC5)oc34)c3sc4ccccc4c23)CC1 | 1.6 | 1 | 16 nM
O=C(CCNCCO)Nc1ccc(-c2cccc3c(=O)cc(N4CCOCC4)oc23)c2sc3ccccc3c12 | 0.9 | 0.9 | 10 nM
O=C(CCN1CCN(c2ccccn2)CC1)Nc1ccc(-c2cccc3c(=O)cc(N4CCOCC4)oc23)c2sc3ccccc3c12 | 4.4 | 1.5 | 24 nM
CN(C)CC(=O)Nc1ccc(-c2cccc3c(=O)cc(N4CCOCC4)oc23)c2sc3ccccc3c12 | 7.4 | 1 | 18 nM
CN(C)CCN1CCN(CC(=O)Nc2ccc(-c3cccc4c(=O)cc(N5CCOCC5)oc34)c3sc4ccccc4c23)CC1 | 5.9 | 1.7 | 10 nM
NCCC(=O)Nc1ccc(-c2cccc3c(=O)cc(N4CCOCC4)oc23)c2sc3ccccc3c12 | 1.4 | 1.1 | 8 nM
O=c1cc(N2CCOCC2)oc2c(-c3ccc(OCCN4CCOCC4)c4c3sc3ccccc34)cccc12 | 6.4 | 1.5 | 8 nM
O=C(CNCCN1CCNC1=O)Nc1ccc(-c2cccc3c(=O)cc(N4CCOCC4)oc23)c2sc3ccccc3c12 | 1.2 | 1.2 | 7 nM
O=C(CN1CCCN(CCO)CC1)Nc1ccc(-c2cccc3c(=O)cc(N4CCOCC4)oc23)c2sc3ccccc3c12 | 3.3 | 1.2 | 30 nM
CCN1CCCC1CNCC(=O)Nc1ccc(-c2cccc3c(=O)cc(N4CCOCC4)oc23)c2sc3ccccc3c12 (stereo not drawn) | 5.9 | 1.2 | 30 nM
O=C(CN(CCO)CCO)Nc1ccc(-c2cccc3c(=O)cc(N4CCOCC4)oc23)c2sc3ccccc3c12 | 1.9 | 1.1 | 6 nM
O=C(CCN1CCCCC1)Nc1ccc(-c2cccc3c(=O)cc(N4CCOCC4)oc23)c2sc3ccccc3c12 | 5 | 1.9 | 37 nM
CN1CCCC1CCNCCC(=O)Nc1ccc(-c2cccc3c(=O)cc(N4CCOCC4)oc23)c2sc3ccccc3c12 (stereo not drawn) | 1.2 | 1.3 | 13 nM
COCCN(CCOC)CC(=O)Nc1ccc(-c2cccc3c(=O)cc(N4CCOCC4)oc23)c2sc3ccccc3c12 | 7.9 | 1.5 | 18 nM
CC(C)NCC(=O)CN1CCN(CC(=O)Nc2ccc(-c3cccc4c(=O)cc(N5CCOCC5)oc34)c3sc4ccccc4c23)CC1 | 8.8 | 2 | 6 nM
O=C(CCNCCN1CCOCC1)Nc1ccc(-c2cccc3c(=O)cc(N4CCOCC4)oc23)c2sc3ccccc3c12 | 1.9 | 1.3 | 6 nM
O=C(CCN1CCNCC1)Nc1ccc(-c2cccc3c(=O)cc(N4CCOCC4)oc23)c2sc3ccccc3c12 | 1.5 | 1 | 37 nM
CN(C)CCN1CCN(CCC(=O)Nc2ccc(-c3cccc4c(=O)cc(N5CCOCC5)oc34)c3sc4ccccc4c23)CC1 | 1.3 | 1.1 | 10 nM
CCN(CCC(=O)Nc1ccc(-c2cccc3c(=O)cc(N4CCOCC4)oc23)c2sc3ccccc3c12)Cc1ccncc1 | 1.6 | 1 | 31 nM
CC(C)N1CCN(CCOc2ccc(-c3cccc4c(=O)cc(N5CCOCC5)oc34)c3sc4ccccc4c23)CC1 | 6.3 | 1.6 | 3 nM
CC(=O)N1CCN(CC(=O)Nc2ccc(-c3cccc4c(=O)cc(N5CCOCC5)oc34)c3sc4ccccc4c23)CC1 | 4.8 | 1.4 | 5 nM
COCCNCCC(=O)Nc1ccc(-c2cccc3c(=O)cc(N4CCOCC4)oc23)c2sc3ccccc3c12 | 5.9 | 2.3 | 8 nM
CCN(CC)CCOc1ccc(-c2cccc3c(=O)cc(N4CCOCC4)oc23)c2sc3ccccc3c12 | – | – | 22 nM
